Tests used:
[1] = folding enthalpy; higher = less favourable; fluorescence melt of hairpins on a sequencing array, two-state fit; conditions: sodium 0.088 M
Procedure, shortened: (§1)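 In 50 mM Na-HEPES pH 8.0 containing 25 mM NaCl, hairpins from the library on a sequenced MiSeq flow cell were imaged for Cy3 fluorescence at 2.5 °C steps up to 60 °C, with Cy3 and quencher oligos annealed. After normalisation to pre-quench Cy3 and to control constructs, two-state fits with bootstrapping gave melting temperature and folding enthalpy. Four replicates were combined by inverse-variance weighting, and fitted temperatures were shifted up by 9.35 °C to match UV melts.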

[2] = melting temperature; fluorescence melt of hairpins on a sequencing array, two-state fit, raised by 9.35 °C to match UV melts; conditions: sodium 0.088 M
Procedure, shortened: as §1

GCCATTGGAAACAATAGC ((.((((....)))).))
folding enthalpy [1]: -13.7 kcal/mol | Tm [2]: 33.1 °C

CGGATTCGGAAACGACCG (((..(((....))))))
folding enthalpy [1]: -17.8 kcal/mol | Tm [2]: 35.7 °C

GTGTTCGAAAGAAAACAC ((((((....)))..)))
folding enthalpy [1]: -22.6 kcal/mol | Tm [2]: 38.2 °C

GCTACCGAAAGGTGGAGC ((((((....)))..)))
folding enthalpy [1]: -15.3 kcal/mol | Tm [2]: 41.3 °C

GTGACTGGAAACAGTTAC ((.((((....)))).))
folding enthalpy [1]: -29.2 kcal/mol | Tm [2]: 45.5 °C

GTTCCCGAAAGGGTTAAC ((((((....)))..)))
folding enthalpy [1]: -8.45 kcal/mol | Tm [2]: 30.1 °C

GATCTTATGGAAGATC ((((((....))))))
folding enthalpy [1]: -29.2 kcal/mol | Tm [2]: 40.5 °C

CAGACGAAAGTCTG (((((....)))))
folding enthalpy [1]: -24.4 kcal/mol | Tm [2]: 61.9 °C

GTGAAAGGAAACTTTCGC (.(((((....))))).)
folding enthalpy [1]: -27.3 kcal/mol | Tm [2]: 45.2 °C

GTGGTCGCGAAAGCGCAC (((..(((....))))))
folding enthalpy [1]: -12.4 kcal/mol | Tm [2]: 44.9 °C

GATCTAAACTTAGATC ((((((....))))))
folding enthalpy [1]: -37 kcal/mol | Tm [2]: 42.2 °C

AGCGGGAAACCGCT (((((....)))))
folding enthalpy [1]: -19.1 kcal/mol | Tm [2]: 67.1 °C

GATTACCGAAAGGTATC (((.(((....))))))
folding enthalpy [1]: -14.4 kcal/mol | Tm [2]: 36.1 °C

GATCTTAGGTAAGATC ((((((....))))))
folding enthalpy [1]: -30.1 kcal/mol | Tm [2]: 42.6 °C

GCCGAGCGAAAGCTATGC ((..(((....)))..))
folding enthalpy [1]: -12.5 kcal/mol | Tm [2]: 38.8 °C

GCACGAGGAAACTCATGC (((.(((....))).)))
folding enthalpy [1]: -28.8 kcal/mol | Tm [2]: 41.2 °C

GTCCGTCGAAAGACTGAC (((.(((....))).)))
folding enthalpy [1]: -28.3 kcal/mol | Tm [2]: 47.8 °C

GCGAAAGAAATTTCGC ((((((....))))))
folding enthalpy [1]: -34 kcal/mol | Tm [2]: 55 °C

GGTGCCGGAAACGGCATC (.(((((....))))).)
folding enthalpy [1]: -15.1 kcal/mol | Tm [2]: 62.4 °C

GTAGCCGAAAGGCATTAC ((((((....)))..)))
folding enthalpy [1]: -7.48 kcal/mol | Tm [2]: 27 °C

GCCCAGCGAAAGCTAAGC ((..(((....)))..))
folding enthalpy [1]: -9.29 kcal/mol | Tm [2]: 27.7 °C

GAGGACGAAAGTCAACTC ((((((....)))..)))
folding enthalpy [1]: -19.7 kcal/mol | Tm [2]: 38.2 °C

GGCTCTGGAAACGGAGTC (.(((.(....).))).)
folding enthalpy [1]: -30.2 kcal/mol | Tm [2]: 40 °C

GAGTGTGGAAACACGCTC (((.(((....))).)))
folding enthalpy [1]: -26.9 kcal/mol | Tm [2]: 54.5 °C

GCAACCGGAAACGATTGC ((((.((....)).))))
folding enthalpy [1]: -31.5 kcal/mol | Tm [2]: 47.4 °C

GAAGACGAAAGTCTGTTC ((((((....)))..)))
folding enthalpy [1]: -13.7 kcal/mol | Tm [2]: 40 °C

GCGTCGCGAAAGCTATGC ((.(.((....)).).))
folding enthalpy [1]: -20.1 kcal/mol | Tm [2]: 45 °C

GTTCACGGAAACGTAAAC (((.(((....))).)))
folding enthalpy [1]: -11.4 kcal/mol | Tm [2]: 34.9 °C

GATCATATGTATGATC ((((((....))))))
folding enthalpy [1]: -41.6 kcal/mol | Tm [2]: 48.6 °C

GTTTTGAAAAAAAC (((((....)))))
folding enthalpy [1]: -12 kcal/mol | Tm [2]: 37.6 °C

GCGATCGAAAGATCTCGC ((((((....)))..)))
folding enthalpy [1]: -20.2 kcal/mol | Tm [2]: 44.1 °C

GGAGACGAAAGTCCCTCC ((((((....)))..)))
folding enthalpy [1]: -16.3 kcal/mol | Tm [2]: 49.8 °C

GGATTTGGAAACAAGTCC (((.(((....))).)))
folding enthalpy [1]: -31.5 kcal/mol | Tm [2]: 42.7 °C

GCCCGAGGAAACTCGAGC ((.((((....)))).))
folding enthalpy [1]: -31 kcal/mol | Tm [2]: 48.4 °C

GATCGTACTACGATC ((((((...))))))
folding enthalpy [1]: -36.3 kcal/mol | Tm [2]: 56.5 °C

GCAATCGAAAGATTTGC ((((((....))).)))
folding enthalpy [1]: -27.6 kcal/mol | Tm [2]: 44.2 °C

GTACGCGAAAGCGGATAC ((((((....)))..)))
folding enthalpy [1]: -10.3 kcal/mol | Tm [2]: 37.1 °C

GGTGCCGGAAACAGCACC (((((.(....).)))))
folding enthalpy [1]: -46.2 kcal/mol | Tm [2]: 53.5 °C

GGTGGGGGAAACCCTGCC ((..(((....)))..))
folding enthalpy [1]: -27.9 kcal/mol | Tm [2]: 47.8 °C

GAAGATGGAAACGTCTTC (((((.(....).)))))
folding enthalpy [1]: -33.9 kcal/mol | Tm [2]: 43.2 °C

GCTACCGGAAACGATAGC ((((.((....)).))))
folding enthalpy [1]: -31.6 kcal/mol | Tm [2]: 43.7 °C

GCCTACGAAAGTAATGGC ((((((....)))..)))
folding enthalpy [1]: -24.8 kcal/mol | Tm [2]: 45.3 °C

GCTTTACGAAAGTAGAGC (((.(((....))).)))
folding enthalpy [1]: -38.9 kcal/mol | Tm [2]: 49.4 °C

GATCCGTATCCGGATC ((((((....))))))
folding enthalpy [1]: -39 kcal/mol | Tm [2]: 58.2 °C

CGTCCGGAAACGGTTACG ((((((....)))..)))
folding enthalpy [1]: -13.9 kcal/mol | Tm [2]: 39.3 °C

GCTCCTCGAAAGAGTAGC (((.(((....))).)))
folding enthalpy [1]: -32.1 kcal/mol | Tm [2]: 45.5 °C

GGGACCTCGAAAGAGCCC (((..(((....))))))
folding enthalpy [1]: -19.4 kcal/mol | Tm [2]: 35.3 °C

GAAAACGAAAGTTTTTC ((((((....))).)))
folding enthalpy [1]: -17.8 kcal/mol | Tm [2]: 42.1 °C

GCGTAGAAACGC ((((....))))
folding enthalpy [1]: -18.6 kcal/mol | Tm [2]: 48 °C

GTGACGTCGAAAGACCAC (((..(((....))))))
folding enthalpy [1]: -13.6 kcal/mol | Tm [2]: 40.3 °C

GAGGTAGGAAACCACCTC (((((.(....).)))))
folding enthalpy [1]: -31 kcal/mol | Tm [2]: 42.2 °C

GGTAGTGGAAACGCTATC (.(((.(....).))).)
folding enthalpy [1]: -15.7 kcal/mol | Tm [2]: 30.8 °C

GAGAGGGAAACCTCTC ((((((....))))))
folding enthalpy [1]: -36.2 kcal/mol | Tm [2]: 55.3 °C

GGATCAGGAAACTGGTCC (((.(((....))).)))
folding enthalpy [1]: -39.2 kcal/mol | Tm [2]: 51.3 °C

GCGATACTTCGC ((((....))))
folding enthalpy [1]: -25.9 kcal/mol | Tm [2]: 52.7 °C

GATCGCCCTAGCGATC ((((((....))))))
folding enthalpy [1]: -34.4 kcal/mol | Tm [2]: 69.1 °C

GCGACTGGAAACAGTTGC ((.((((....)))).))
folding enthalpy [1]: -45.4 kcal/mol | Tm [2]: 55.5 °C

GCCCCCGAAAGGGATGGC ((((((....)))..)))
folding enthalpy [1]: -24.1 kcal/mol | Tm [2]: 52.1 °C

GGTGTTCCGAAAGGAACC (((..(((....))))))
folding enthalpy [1]: -9.16 kcal/mol | Tm [2]: 47.7 °C

GTGGACGAAAGTCGCCAC ((((((....)))..)))
folding enthalpy [1]: -18 kcal/mol | Tm [2]: 43 °C

GTTAGGAAACTAAC (((((....)))))
folding enthalpy [1]: -15.7 kcal/mol | Tm [2]: 41.4 °C

GTTCCCGGAAACGGGAGC (.(((((....))))).)
folding enthalpy [1]: -26 kcal/mol | Tm [2]: 54.2 °C

GATCCCCGTGGGATC ((((((...))))))
folding enthalpy [1]: -27.8 kcal/mol | Tm [2]: 65.2 °C

TAACGGAAACGTTA (((((....)))))
folding enthalpy [1]: -18.4 kcal/mol | Tm [2]: 41.3 °C

GAAGGGGGAAACCCTTTC (((.(((....))).)))
folding enthalpy [1]: -18.7 kcal/mol | Tm [2]: 41.1 °C

GATCCGAGTCCGGATC ((((((....))))))
folding enthalpy [1]: -40.2 kcal/mol | Tm [2]: 56 °C

GTAGACGAAAGTCTCTAC ((((((....)))..)))
folding enthalpy [1]: -11.6 kcal/mol | Tm [2]: 34.9 °C

GCAAGTACGAAAGTATGC (((..(((....))))))
folding enthalpy [1]: -19 kcal/mol | Tm [2]: 33.4 °C

GCCTCGCGAAAGCCTGGC (((..((....))..)))
folding enthalpy [1]: -22.9 kcal/mol | Tm [2]: 46.5 °C

GGCATCGAAAGATAGGCC ((((((....)))..)))
folding enthalpy [1]: -27.2 kcal/mol | Tm [2]: 46 °C

GCGAAGCGAAAGCGTTGC ((.(.((....)).).))
folding enthalpy [1]: -12.4 kcal/mol | Tm [2]: 47.7 °C

GGGACGGGAAACTGTCCC (((((.(....).)))))
folding enthalpy [1]: -39.8 kcal/mol | Tm [2]: 57.8 °C

GACCGAGGAAACCCGGTC (((((.(....).)))))
folding enthalpy [1]: -36.4 kcal/mol | Tm [2]: 53.2 °C

GGGTCCGAAAGGATCCCC ((((((....)))..)))
folding enthalpy [1]: -14.6 kcal/mol | Tm [2]: 60.5 °C

GTGTCAGGAAACTGACAC (((((((....)))))))
folding enthalpy [1]: -37 kcal/mol | Tm [2]: 66.4 °C

GATCGGCTCGCCGATC ((((((....))))))
folding enthalpy [1]: -35.9 kcal/mol | Tm [2]: 69.3 °C

GCCGGTGCGAAAGCAGGC (((..(((....))))))
folding enthalpy [1]: -17.1 kcal/mol | Tm [2]: 56.8 °C

GGCTCAGGAAACTGGGCC (((.(((....))).)))
folding enthalpy [1]: -43.7 kcal/mol | Tm [2]: 58.3 °C

GTCAACCGAAAGGTGAC (((.(((....))))))
folding enthalpy [1]: -24.4 kcal/mol | Tm [2]: 55.7 °C

GAAGACGAAAGTCCCTTC ((((((....)))..)))
folding enthalpy [1]: -13.8 kcal/mol | Tm [2]: 30.8 °C

GGCGGCTCGAAAGAGGCC (((..(((....))))))
folding enthalpy [1]: -11.4 kcal/mol | Tm [2]: 51.6 °C

GCCGCGCCGAAAGGCGGC (((..(((....))))))
folding enthalpy [1]: -9.11 kcal/mol | Tm [2]: 67.6 °C

GAGAATGGAAACATTCCC (.(((((....))))).)
folding enthalpy [1]: -19.6 kcal/mol | Tm [2]: 31.2 °C

GATGTTGAAAAACATC ((((((....))))))
folding enthalpy [1]: -35.7 kcal/mol | Tm [2]: 51.6 °C

GTTGGCGGAAACGCCAGC (.(((((....))))).)
folding enthalpy [1]: -15.4 kcal/mol | Tm [2]: 58.2 °C

GTACCAGGAAACTGGTAC (((((((....)))))))
folding enthalpy [1]: -40.4 kcal/mol | Tm [2]: 62.2 °C

GCGTGTCACGC ((((...))))
folding enthalpy [1]: -31.1 kcal/mol | Tm [2]: 57.7 °C

GATATCGGAAACGATATC (((((((....)))))))
folding enthalpy [1]: -42.4 kcal/mol | Tm [2]: 56.7 °C

GGAGTTGGAAACAGCTCC ((((.((....)).))))
folding enthalpy [1]: -43.9 kcal/mol | Tm [2]: 50.2 °C

GGTTCACGAAAGTGACC (((.(((....))))))
folding enthalpy [1]: -15.5 kcal/mol | Tm [2]: 59 °C

GCAACGCGAAAGCGACGC ((..(((....)))..))
folding enthalpy [1]: -15.9 kcal/mol | Tm [2]: 48.5 °C

GACCCAGAAATGGGTC ((((((....))))))
folding enthalpy [1]: -35.3 kcal/mol | Tm [2]: 64 °C

From the array DNA melting data of Ke et al. (doi:10.1101/2024.01.08.574731)
